# Results: ChEMBL document CHEMBL1139583, “Design, synthesis and evaluation of racemic 1-(4-hydroxyphenyl)-2-[3-(substituted phenoxy)-2-hydroxy-1-propyl]amino-1-propanol hydrochlorides as novel uterine relaxants” (Bioorg Med Chem Lett, 2005)
# Species: Rattus norvegicus
# Experiment: Inhibition of oxytocin induced contraction required for uterine relaxant activity in isolated rat uterus preparation
# Type: functional
row,SMILES,IC50
1,CC(=O)Nc1ccc(OCC(O)CNC(C)C(O)c2ccc(O)cc2)c(C(C)=O)c1.Cl (centres undefined),6.58 µmol
2,CC(=O)Nc1ccc(OCC(O)CNC(C)C(O)c2ccc(O)cc2)cc1.Cl (centres undefined),6.07 µmol

# The remaining lines, values ahead:
row,IC50,SMILES
1,6.32 µmol,CC(NCC(O)COc1ccc(CC(N)=O)cc1)C(O)c1ccc(O)cc1.Cl (centres undefined)
2,6.02 µmol,COCCc1ccc(OCC(O)CNC(C)C(O)c2ccc(O)cc2)cc1.Cl (centres undefined)
3,9.15 µmol,CC(COc1ccccc1)NC(C)C(O)c1ccc(O)cc1.Cl (centres undefined) [ISOXSUPRINE HYDROCHLORIDE]

# Species: Rattus norvegicus
# Experiment: cAmp released in rat at 10 mg
# Type: functional
# Method in brief: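 Oral dosing of virgin female Sprague–Dawley rats in oestrus. Rats killed 3 h later. Uterine strips weighed and homogenized in Tris–EDTA, then centrifuged at 12,000g. Supernatant TCA removed by ether extraction and pH set to 7.5. cAMP measured by [³H]cAMP competitive binding assay against 0–16 pmol standards, 2 h at 2–8 °C, charcoal separation, scintillation counting.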
row,SMILES,Activity
1,CC(=O)Nc1ccc(OCC(O)CNC(C)C(O)c2ccc(O)cc2)c(C(C)=O)c1.Cl (centres undefined),3.53 pmol
2,CC(=O)Nc1ccc(OCC(O)CNC(C)C(O)c2ccc(O)cc2)cc1.Cl (centres undefined),3.48 pmol
3,CC(NCC(O)COc1ccc(CC(N)=O)cc1)C(O)c1ccc(O)cc1.Cl (centres undefined),3.56 pmol
4,COCCc1ccc(OCC(O)CNC(C)C(O)c2ccc(O)cc2)cc1.Cl (centres undefined),3.66 pmol
5,CC(COc1ccccc1)NC(C)C(O)c1ccc(O)cc1.Cl (centres undefined) [ISOXSUPRINE HYDROCHLORIDE],5.03 pmol

# Species: Rattus norvegicus
# Experiment: Delayed onset of labour in rat by comparing with control at 10 mg
# Type: functional
# Method in brief: (§1)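 Pregnant Sprague–Dawley rats, six per dose group, dosed orally at 10 and 15 mg/kg/day from gestation day 13 to 21. Reference agent given at 10 mg/kg/day p.o. Onset of labour compared with control.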
row,SMILES,Activity
1,CC(=O)Nc1ccc(OCC(O)CNC(C)C(O)c2ccc(O)cc2)c(C(C)=O)c1.Cl (centres undefined),23.7 h
2,CC(=O)Nc1ccc(OCC(O)CNC(C)C(O)c2ccc(O)cc2)cc1.Cl (centres undefined),25 h
3,CC(NCC(O)COc1ccc(CC(N)=O)cc1)C(O)c1ccc(O)cc1.Cl (centres undefined),24 h
4,COCCc1ccc(OCC(O)CNC(C)C(O)c2ccc(O)cc2)cc1.Cl (centres undefined),27.1 h
5,CC(COc1ccccc1)NC(C)C(O)c1ccc(O)cc1.Cl (centres undefined) [ISOXSUPRINE HYDROCHLORIDE],31.6 h

# Species: Rattus norvegicus
# Experiment: Delayed onset of labour in rat by comparing with control at 15 mg
# Type: functional
# Method in brief: as §1
row,SMILES,Activity
1,CC(=O)Nc1ccc(OCC(O)CNC(C)C(O)c2ccc(O)cc2)c(C(C)=O)c1.Cl (centres undefined),30.1 h
2,CC(=O)Nc1ccc(OCC(O)CNC(C)C(O)c2ccc(O)cc2)cc1.Cl (centres undefined),31.8 h
3,CC(NCC(O)COc1ccc(CC(N)=O)cc1)C(O)c1ccc(O)cc1.Cl (centres undefined),31.7 h
4,COCCc1ccc(OCC(O)CNC(C)C(O)c2ccc(O)cc2)cc1.Cl (centres undefined),33.7 h
